Assay results as given in ChEMBL document CHEMBL5329156, “Discovery and development of novel substituted monohydrazides as potent antifungal agents” (RSC Med Chem, 2023).
Activity calls are given as the source filed them.

Tests used:
Candida albicans [1] = assay: Antifungal activity against Candida albicans ATCC 10231 assessed as fungal growth inhibition by double dilution method; assay type: functional
How it was run: (§1)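 Broth microdilution after CLSI M27-A3/M38-A2 with minor changes. Single colony grown overnight in YPD at 35 °C, 200 rpm. Compound final range 0.06-31.3 µg/mL; incubated 48 h at 35 °C.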

Candida albicans [2] = assay: Antifungal activity against Candida albicans ATCC 64124 assessed as fungal growth inhibition by double dilution method; assay type: functional
How it was run: (§2)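 Broth microdilution after CLSI M27-A3/M38-A2 with minor modifications. A single colony was grown overnight in YPD at 35 °C with shaking at 200 rpm. Cells were mixed 1:1 with compound (final 0.06-31.3 µg/mL, from DMSO stocks) and incubated 48 h at 35 °C.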

Candida albicans [3] = assay: Antifungal activity against itraconazole/fluconazole susceptible Candida albicans ATCC MYA-2876 assessed as fungal growth inhibition by double dilution method; assay type: functional; how it was run: as §2
Candida albicans [4] = assay: Antifungal activity against itraconazole/fluconazole resistant Candida albicans ATCC 90819 assessed as fungal growth inhibition by double dilution method; assay type: functional; how it was run: as §2
Candida albicans [5] = assay: Antifungal activity against itraconazole/fluconazole susceptible Candida albicans ATCC MYA-2310 assessed as fungal growth inhibition by double dilution method; assay type: functional; how it was run: as §2
Candida albicans [6] = assay: Antifungal activity against itraconazole/fluconazole resistant Candida albicans ATCC MYA-1237 assessed as fungal growth inhibition by double dilution method; assay type: functional; how it was run: as §2
Candida albicans [7] = assay: Antifungal activity against itraconazole/fluconazole resistant Candida albicans ATCC MYA-1003 assessed as fungal growth inhibition by double dilution method; assay type: functional; how it was run: as §2
Nakaseomyces glabratus [8] = assay: Antifungal activity against Candida glabrata ATCC 2001 assessed as fungal growth inhibition by double dilution method; assay type: functional; how it was run: as §1
Pichia kudriavzevii [9] = assay: Antifungal activity against Pichia kudriavzevii ATCC 6258 assessed as fungal growth inhibition by double dilution method; assay type: functional; how it was run: as §1
Nakaseomyces glabratus [10] = assay: Antifungal activity against Candida glabrata ATCC 22019 assessed as fungal growth inhibition by double dilution method; assay type: functional; how it was run: as §1
[Candida] auris [11] = Antifungal activity against Candida auris AR Bank # 0384 assessed as fungal growth inhibition by double dilution method; assay type: functional; conditions: Candidozyma auris; how it was run: as §1
[Candida] auris [12] = Antifungal activity against Candida auris AR Bank # 0390 assessed as fungal growth inhibition by double dilution method; assay type: functional; conditions: Candidozyma auris; how it was run: as §1
Cryptococcus neoformans = assay: Antifungal activity against Cryptococcus neoformans ATCC MYA-895 assessed as fungal growth inhibition by double dilution method; assay type: functional; how it was run: as §1
Aspergillus terreus = assay: Antifungal activity against Aspergillus terreus ATCC MYA-3633 assessed as fungal growth inhibition by double dilution method; assay type: functional
Aspergillus fumigatus [13] = assay: Antifungal activity against Aspergillus fumigatus NRRL 163 assessed as fungal growth inhibition by double dilution method; assay type: functional
Aspergillus flavus = assay: Antifungal activity against Aspergillus flavus ATCC MYA-3631 assessed as fungal growth inhibition by double dilution method; assay type: functional
Aspergillus nidulans = assay: Antifungal activity against Aspergillus nidulans ATCC 38163 assessed as fungal growth inhibition by double dilution method; assay type: functional
Aspergillus fumigatus [14] = assay: Antifungal activity against Aspergillus fumigatus NRRL 5109 assessed as fungal growth inhibition by double dilution method; assay type: functional
Aspergillus fumigatus [15] = assay: Antifungal activity against Aspergillus fumigatus NRRL 6113 assessed as fungal growth inhibition by double dilution method; assay type: functional
[Candida] auris [16] = Antifungal activity against Candida auris AR Bank # 381 assessed as fungal growth inhibition by double dilution method; assay type: functional; conditions: Candidozyma auris; how it was run: as §1
[Candida] auris [17] = Antifungal activity against Candida auris AR Bank # 382 assessed as fungal growth inhibition by double dilution method; assay type: functional; conditions: Candidozyma auris; how it was run: as §1
[Candida] auris [18] = Antifungal activity against Candida auris AR Bank # 383 assessed as fungal growth inhibition by double dilution method; assay type: functional; conditions: Candidozyma auris; how it was run: as §1
[Candida] auris [19] = Antifungal activity against Candida auris AR Bank # 384 assessed as fungal growth inhibition by double dilution method; assay type: functional; conditions: Candidozyma auris; how it was run: as §1
[Candida] auris [20] = Antifungal activity against Candida auris AR Bank # 385 assessed as fungal growth inhibition by double dilution method; assay type: functional; conditions: Candidozyma auris; how it was run: as §1
[Candida] auris [21] = Antifungal activity against Candida auris AR Bank # 386 assessed as fungal growth inhibition by double dilution method; assay type: functional; conditions: Candidozyma auris; how it was run: as §1
[Candida] auris [22] = Antifungal activity against Candida auris AR Bank # 387 assessed as fungal growth inhibition by double dilution method; assay type: functional; conditions: Candidozyma auris; how it was run: as §1
[Candida] auris [23] = Antifungal activity against Candida auris AR Bank # 388 assessed as fungal growth inhibition by double dilution method; assay type: functional; conditions: Candidozyma auris; how it was run: as §1
[Candida] auris [24] = Antifungal activity against Candida auris AR Bank # 389 assessed as fungal growth inhibition by double dilution method; assay type: functional; conditions: Candidozyma auris; how it was run: as §1
[Candida] auris [25] = Antifungal activity against Candida auris AR Bank # 390 assessed as fungal growth inhibition by double dilution method; assay type: functional; conditions: Candidozyma auris; how it was run: as §1
Candida duobushaemulonii [26] = assay: Antifungal activity against Candida duobushaemulonii AR Bank # 391 assessed as fungal growth inhibition by double dilution method; assay type: functional; conditions: Candidozyma duobushaemuli; how it was run: as §1
Candida duobushaemulonii [27] = assay: Antifungal activity against Candida duobushaemulonii AR Bank # 392 assessed as fungal growth inhibition by double dilution method; assay type: functional; conditions: Candidozyma duobushaemuli; how it was run: as §1
[Candida] haemuloni [28] = Antifungal activity against Candida haemulonii AR Bank # 393 assessed as fungal growth inhibition by double dilution method; assay type: functional; conditions: Candidozyma haemuli; how it was run: as §1
Candida duobushaemulonii [29] = assay: Antifungal activity against Candida duobushaemulonii AR Bank # 394 assessed as fungal growth inhibition by double dilution method; assay type: functional; conditions: Candidozyma duobushaemuli; how it was run: as §1
[Candida] haemuloni [30] = Antifungal activity against Candida haemulonii AR Bank # 395 assessed as fungal growth inhibition by double dilution method; assay type: functional; conditions: Candidozyma haemuli; how it was run: as §1
Kodamaea ohmeri = assay: Antifungal activity against Kodamaea ohmeri AR Bank # 396 assessed as fungal growth inhibition by double dilution method; assay type: functional; how it was run: as §1
Pichia kudriavzevii [31] = assay: Antifungal activity against Pichia kudriavzevii AR Bank # 397 assessed as fungal growth inhibition by double dilution method; assay type: functional; how it was run: as §1
Clavispora lusitaniae = assay: Antifungal activity against Clavispora lusitaniae AR Bank # 398 assessed as fungal growth inhibition by double dilution method; assay type: functional; how it was run: as §1
Saccharomyces cerevisiae [32] = assay: Antifungal activity against Saccharomyces cerevisiae AR Bank # 399 assessed as fungal growth inhibition by double dilution method; assay type: functional; how it was run: as §1
Saccharomyces cerevisiae [33] = assay: Antifungal activity against Saccharomyces cerevisiae AR Bank # 400 assessed as fungal growth inhibition by double dilution method; assay type: functional; how it was run: as §1
J774.A1 = assay: Cytotoxicity against J774A.1 cells assessed as reduction in cell viability at 31.3 microg/ml; assay type: toxicity, cell-based; conditions: mouse, dose 31.3 µg/ml
How it was run: (§3)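 Cells in DMEM with 10% FBS and 1% Pen/Strep, seeded at 10,000 cells/well and held overnight at 37 °C, 5% CO2. Compounds added at final 31.3-0.12 µg/mL (0.05% DMSO vehicle) for 24 h. Resazurin then added for 6 h; fluorescence read at ex 560/em 590. Triton X-100 1% as positive control; values normalized to vehicle. Run in quadruplicate.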

HEK293 = assay: Cytotoxicity against human HEK-293 cells assessed as reduction in cell viability at 31.3 microg/ml; assay type: toxicity, cell-based; conditions: dose 31.3 µg/ml; how it was run: as §3
HepG2 = assay: Cytotoxicity against human HepG2 cells assessed as reduction in cell viability upto 31.3 microg/ml; assay type: toxicity, cell-based; conditions: dose < 31.3 µg/ml; how it was run: as §3
Candida albicans [34] = assay: Antifungal activity against Candida albicans ATCC 10231 assessed as fungal growth inhibition by time kill studies; assay type: functional, organism-based
How it was run: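 Overnight YPD culture (35 °C, 200 rpm) diluted in RPMI 1640 to ~1×10⁵ CFU/mL. […] Samples at 0, 3, 6, 9, 12, 18 and 24 h were 10-fold diluted and plated on PDA; colonies counted after 48 h at 35 °C. Run in duplicate.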

Candida albicans [35] = assay: Antibiofilm activity against Candida albicans ATCC 10231 assessed as reduction in biofilm production at 1.96 to 3.9 microg/ml by biofilm formation assay; assay type: functional, organism-based; conditions: dose 1.96-3.9 µg/ml
Candida albicans [36] = assay: Antibiofilm activity against Candida albicans ATCC 10231 assessed as reduction in preformed biofilm production by biofilm formation assay; assay type: functional, organism-based
How it was run: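 After PBS washes, XTT 0.5 mg/mL with 1 µM menadione added, 3 h at 37 °C in the dark; absorbance read at 450 nm.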

[37] = Cytotoxicity against human HepG2 cells assessed as cell survival at 31.3 microg/ml relative to control; assay type: toxicity, cell-based; conditions: at 31.3 µg/mL, read-out: Activity; how it was run: as §3

O=C(NNc1cccc(Cl)c1)c1ccccn1
≤ 0.06 µg/mL: MIC ([Candida] haemuloni [30])
0.49 µg/mL: MIC (Candida albicans [4]) | MIC (Candida albicans [7]) | MIC (Pichia kudriavzevii [9]) | MIC ([Candida] auris [17]) | MIC ([Candida] auris [18]) | MIC ([Candida] auris [20]) | MIC ([Candida] auris [22]) | MIC ([Candida] auris [23]) | MIC ([Candida] auris [24]) | MIC ([Candida] auris [25])
> 31.3 µg/mL: MIC (Aspergillus fumigatus [13]) | MIC (Aspergillus flavus) | MIC (Aspergillus fumigatus [14]) | MIC (Aspergillus fumigatus [15])
Non-Toxic: Activity (J774.A1) | Activity (HEK293) | Activity (HepG2)
12 µg/mL: MIC (Candida duobushaemulonii [29])
0.12 µg/mL: MIC (Candida albicans [1]) | MIC (Cryptococcus neoformans) | MIC ([Candida] haemuloni [28]) | MIC (Kodamaea ohmeri) | MIC (Pichia kudriavzevii [31])
active: Activity (Candida albicans [34]) Dose-Dependent Effect | Activity (Candida albicans [35])
0.98 µg/mL: MIC (Candida albicans [2]) | MIC (Candida albicans [3]) | MIC (Candida albicans [5]) | MIC (Candida albicans [6]) | MIC ([Candida] auris [11]) | MIC ([Candida] auris [12]) | MIC (Aspergillus terreus) | MIC ([Candida] auris [16]) | MIC ([Candida] auris [19]) | MIC (Clavispora lusitaniae) | MIC (Saccharomyces cerevisiae [32]) | MIC (Saccharomyces cerevisiae [33])
1.95 µg/mL: MIC (Nakaseomyces glabratus [8]) | MIC (Nakaseomyces glabratus [10])
0.24 µg/mL: MIC (Aspergillus nidulans) | MIC ([Candida] auris [21]) | MIC (Candida duobushaemulonii [26]) | MIC (Candida duobushaemulonii [27])
inactive: Activity (Candida albicans [36])

O=C(NNc1cc(F)cc(F)c1)c1ccccn1
1.95 µg/mL: MIC (Candida albicans [6]) | MIC (Nakaseomyces glabratus [10]) | MIC (Aspergillus flavus) | MIC (Saccharomyces cerevisiae [32])
0.49 µg/mL: MIC (Candida albicans [7]) | MIC ([Candida] auris [12]) | MIC (Aspergillus nidulans) | MIC ([Candida] auris [25]) | MIC (Candida duobushaemulonii [27]) | MIC ([Candida] haemuloni [28]) | MIC (Clavispora lusitaniae)
inactive: Activity (Candida albicans [35])
> 31.3 µg/mL: MIC (Aspergillus fumigatus [13]) | MIC (Aspergillus fumigatus [14])
0.24 µg/mL: MIC (Pichia kudriavzevii [9]) | MIC ([Candida] auris [11]) | MIC (Cryptococcus neoformans) | MIC ([Candida] auris [18]) | MIC ([Candida] auris [20]) | MIC ([Candida] auris [22]) | MIC ([Candida] auris [23]) | MIC ([Candida] auris [24]) | MIC (Candida duobushaemulonii [26]) | MIC (Candida duobushaemulonii [29]) | MIC ([Candida] haemuloni [30])
31.3 µg/mL: MIC (Aspergillus fumigatus [15])
89%: viability at 31.3 microg/ml [37]
0.98 µg/mL: MIC (Candida albicans [2]) | MIC (Candida albicans [3]) | MIC (Candida albicans [4]) | MIC (Candida albicans [5]) | MIC (Aspergillus terreus) | MIC ([Candida] auris [16]) | MIC ([Candida] auris [19]) | MIC (Saccharomyces cerevisiae [33])
7.8 µg/mL: MIC (Nakaseomyces glabratus [8])
0.12 µg/mL: MIC ([Candida] auris [17]) | MIC (Kodamaea ohmeri) | MIC (Pichia kudriavzevii [31])
≤ 0.06 µg/mL: MIC (Candida albicans [1]) | MIC ([Candida] auris [21])
Non-Toxic: Activity (J774.A1) | Activity (HEK293)
